Experimental findings from ChEMBL document CHEMBL4387752, “Identification of substituted benzothiazole sulfones as potent and selective inhibitors of endothelial lipase” (Bioorg Med Chem Lett, 2019) are described below.

The target of data set [1] is T1, Hepatic triacylglycerol lipase (Homo sapiens, UniProt P11150).
T1 sequence (P11150 whole entry): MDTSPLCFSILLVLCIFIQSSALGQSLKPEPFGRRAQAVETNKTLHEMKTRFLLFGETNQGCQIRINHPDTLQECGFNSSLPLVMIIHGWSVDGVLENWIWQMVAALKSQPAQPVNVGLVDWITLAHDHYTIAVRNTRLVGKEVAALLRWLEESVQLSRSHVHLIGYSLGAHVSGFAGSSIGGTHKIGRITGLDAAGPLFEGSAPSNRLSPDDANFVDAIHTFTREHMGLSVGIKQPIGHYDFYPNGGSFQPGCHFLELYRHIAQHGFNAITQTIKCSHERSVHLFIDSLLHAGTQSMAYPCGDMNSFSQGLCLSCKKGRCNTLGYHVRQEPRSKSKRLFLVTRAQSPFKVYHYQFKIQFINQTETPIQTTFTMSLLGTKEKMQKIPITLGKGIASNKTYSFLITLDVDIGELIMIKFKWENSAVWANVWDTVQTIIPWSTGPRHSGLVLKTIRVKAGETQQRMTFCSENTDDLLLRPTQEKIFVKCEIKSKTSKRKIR
As to the kind of experiment: Inhibition of human hepatic lipase expressed in African green monkey COS7 cells using PED-A1 as substrate incubated for 20 mins and measured every 20 secs for 10 mins by FRET assay. In kind it is cell-based. The procedure, abridged: (§1)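 IC50s were calculated from mean inhibition values of duplicate determinations.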

Data set [2] has as its target T2, Endothelial lipase (Mus musculus, UniProt Q9WVG5).
T2 sequence (Q9WVG5 whole entry): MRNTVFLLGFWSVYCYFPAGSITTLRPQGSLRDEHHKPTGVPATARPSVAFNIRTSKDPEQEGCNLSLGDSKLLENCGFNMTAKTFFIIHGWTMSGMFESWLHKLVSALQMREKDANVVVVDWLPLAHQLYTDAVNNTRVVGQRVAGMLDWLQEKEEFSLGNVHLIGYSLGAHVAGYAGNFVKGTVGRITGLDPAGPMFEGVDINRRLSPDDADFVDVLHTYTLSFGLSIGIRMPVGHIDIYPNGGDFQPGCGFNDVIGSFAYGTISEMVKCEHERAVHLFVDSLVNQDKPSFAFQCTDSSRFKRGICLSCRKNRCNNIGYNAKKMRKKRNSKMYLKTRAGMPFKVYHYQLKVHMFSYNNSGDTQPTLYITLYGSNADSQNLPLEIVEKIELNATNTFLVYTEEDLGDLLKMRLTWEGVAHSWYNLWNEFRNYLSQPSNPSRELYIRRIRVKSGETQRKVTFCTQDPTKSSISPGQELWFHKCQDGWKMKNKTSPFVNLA
As to the kind of experiment: Inhibition of mouse endothelial lipase expressed in HEK293F cells using D31-POPC-HDL as substrate incubated for 2 hrs in presence of mouse plasma by LC/MS analysis. The method, boiled down: (§2)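 IC50 values were derived from the means of duplicate inhibition measurements.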

The nature of data set [3]: Permeability of compound at pH 5.5 by PAMPA. Format: ADME. Conditions: read-out: permeability. The method, boiled down: (§3)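 Permeability was measured by parallel artificial membrane permeability assay (PAMPA) at pH 5.5 and pH 7.4. Values are reported in nm/s.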
The nature of data set [4]: Permeability of compound at pH 7.4 by PAMPA. In kind it is ADME. Conditions: read-out: permeability. The procedure, abridged: as §3
A further data set is filed under the species Homo sapiens. As to the kind of experiment: Selectivity index, ratio of IC50 for inhibition of human hepatic lipase expressed in African green monkey COS7 cells to IC50 for inhibition of human endothelial lipase derived from human HT1080 cell conditioned media. Format: cell-based.
Data set [5] has as its target T3, Endothelial lipase (Homo sapiens, UniProt Q9Y5X9).
T3 sequence (Q9Y5X9 whole entry): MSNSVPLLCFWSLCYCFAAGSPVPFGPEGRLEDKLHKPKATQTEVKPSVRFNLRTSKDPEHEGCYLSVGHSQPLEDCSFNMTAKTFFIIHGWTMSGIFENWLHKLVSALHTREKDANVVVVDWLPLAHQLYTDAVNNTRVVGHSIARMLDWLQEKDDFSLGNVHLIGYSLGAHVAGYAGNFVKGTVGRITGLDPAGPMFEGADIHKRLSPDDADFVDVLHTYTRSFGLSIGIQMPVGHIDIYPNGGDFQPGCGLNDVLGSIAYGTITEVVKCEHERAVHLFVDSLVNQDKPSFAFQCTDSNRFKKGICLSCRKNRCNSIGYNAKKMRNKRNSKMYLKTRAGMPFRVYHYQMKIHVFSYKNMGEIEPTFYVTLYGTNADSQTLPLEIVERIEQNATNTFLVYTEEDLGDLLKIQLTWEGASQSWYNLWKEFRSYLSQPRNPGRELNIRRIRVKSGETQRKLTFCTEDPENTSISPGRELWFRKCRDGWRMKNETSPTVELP
As to the kind of experiment: Inhibition of human endothelial lipase using D31-POPC-HDL as substrate incubated for 2 hrs in presence of human serum by LC/MS analysis. The method, boiled down: as §2

Data set [6] deals with T3, Endothelial lipase. As to the kind of experiment: Inhibition of human endothelial lipase derived from human HT1080 cell conditioned media using PED-A1 as substrate incubated for 20 mins and measured every 20 secs for 10 mins by FRET assay. The method, boiled down:
as §1

A short description of data set [7]: Cmax in Balb/c mouse at 10 mg/kg, po. Conditions: in vivo. In kind it is ADME, organism-based. Further details: dose 10 mg/kg, route oral. The method, boiled down:
(§4)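 Oral PK in fasted male balb/c mice. Dosing vehicle was ethanol/PEG 400/water (10:60:30).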

The nature of data set [8]: Plasma concentration in Balb/c mouse at 10 mg/kg, po measured after 7 hrs. In kind it is ADME, organism-based. The method, boiled down:
as §4

The nature of data set [9]: Plasma concentration in Balb/c mouse at 10 mg/kg, po measured after 24 hrs. In kind it is ADME, organism-based. The procedure, abridged: as §4
A short description of data set [10]: Tmax in Balb/c mouse at 10 mg/kg, po. Conditions: in vivo. In kind it is ADME, organism-based. The method, boiled down:
as §4

The nature of data set [11]: Total AUC in Balb/c mouse at 10 mg/kg, po measured after 24 hrs. Format: ADME, organism-based. Further details: dose 10 mg/kg, time AUCmax, route oral. Conditions: in vivo. The procedure, abridged: as §4
A short description of data set [12]: Metabolic stability in Balb/c mouse liver microsomes assessed as parent compound remaining at 0.5 uM measured after 10 mins. Format: ADME, Microsome. Conditions: read-out: Stability. The method, boiled down: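 Test compound at 0.5 μM was incubated for 10 min with mouse liver microsomes. The read-out is the percentage of parent remaining.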

In data set [1], `CS(=O)(=O)C(C(=O)NCC(=O)NC1CC1)c1nc2ccc(-c3ccccc3)cc2s1` (centres undefined) displayed an IC50 of 0.047 µM.
As to `CS(=O)(=O)C(C(=O)NCC(=O)NC1CC1)c1nc2ccc(-c3ccc(F)nc3)cc2s1` (centres undefined), the figures for the IC50 (in [1]; on Endothelial lipase [2]; on Endothelial lipase [5]) were 0.13 µM, 0.29 µM and 0.007 µM, respectively. In addition, the Papp in data set [3] amounted to 252 nm/s; in [4], 389 nm/s. Besides, the Ratio IC50 in the data set filed under Homo sapiens came to 2.8.
In the case of `CS(=O)(=O)C(C(=O)NCCNS(N)(=O)=O)c1nc2ccc(-c3ccccc3)cc2s1` (centres undefined), the values for the IC50 (against Endothelial lipase [6]; in data set [1]) were 0.45 µM and 0.081 µM, respectively.
Take `CS(=O)(=O)C(C(=O)NCCCS(N)(=O)=O)c1nc2ccc(-c3ccccc3)cc2s1` (centres undefined): the results for the IC50 (against Endothelial lipase [6]; in data set [1]) were 7.7 µM and 0.052 µM, respectively.
For `CS(=O)(=O)C(C(=O)NCCS(N)(=O)=O)c1nc2ccc(-c3ccc(C(=O)N4CCOCC4)cc3)cc2s1` (centres undefined), the values for the IC50 (against Endothelial lipase [6]; in [1]; on Endothelial lipase [2]) were 0.01 µM, 0.28 µM and 0.32 µM, respectively. For the same compound, in [7], the Cmax was 0.036 µM. In data set [8], the concentration at 7 h worked out at 0.008 µM. This compound also had a concentration at 24 h in data set [9] of 0.005 µM. Further, in data set [10], the Tmax stood at 2.6 h. The same compound gave an AUC at 24 h in data set [11] of 160 nM·h. Further, the remaining at 10 min, 0.5 µM in [12] is 100%. Also, the values for the Papp in data set [3] and in data set [4] were 12 nm/s and 13 nm/s, respectively.
For the compound `CS(=O)(=O)C(C(=O)NCCS(N)(=O)=O)c1nc2ccc(-c3ccccc3)cc2s1` (centres undefined), the IC50 at Endothelial lipase [6] was 0.01 µM; in [1], 0.015 µM; at Endothelial lipase [2], 0.1 to 0.21 µM. For the same compound, the Cmax in data set [7] was determined as 3.5 µM. The same compound displayed a concentration at 7 h in data set [8] of 0.43 µM. In [9], this compound displayed a concentration at 24 h of 0.13 µM. The Tmax in data set [10] stood at 0.5 h. This compound yielded an AUC at 24 h in data set [11] of 14000 nM·h. Besides, in [12], the remaining at 10 min, 0.5 µM was 91%. Moreover, the Papp in data set [3] is 365 nm/s; in [4] it was 368 nm/s.
As to `O=C(CNC(=O)C(c1nc2ccc(-c3ccc(F)nc3)cc2s1)S(=O)(=O)CCC(F)(F)F)NC1CC1` (centres undefined), the IC50 in data set [1] is 0.079 µM; on Endothelial lipase [2], 0.6 µM; on Endothelial lipase [5], 0.66 µM. In addition, the Ratio IC50 in the data set filed under Homo sapiens is 2.7.
In the case of `O=C(CNC(=O)C(c1nc2ccc(-c3ccc(F)nc3)cc2s1)S(=O)(=O)Cc1ccccc1)NC1CC1` (centres undefined), the IC50 against Endothelial lipase [6] was 0.025 µM; in [1], 0.007 µM; on Endothelial lipase [2] it was 0.094 µM; at Endothelial lipase [5], 0.065 µM. The Ratio IC50 in the data set filed under Homo sapiens came out at 0.3.
As to `CS(=O)(=O)C(C(=O)NCCS(N)(=O)=O)c1nc2ccc(-c3cnn(CCN4CCOCC4)c3)cc2s1` (centres undefined), the values for the IC50 on Endothelial lipase [6] and at Endothelial lipase [2] were 0.01 µM and 0.19 µM, respectively. This compound showed a Cmax in [7] of 0.015 µM. In data set [8], the concentration at 7 h came out at 0.004 µM. The compound also came in with a concentration at 24 h in [9] of 0.001 µM. Further, in data set [10], the Tmax worked out at 3 h. Further, the AUC at 24 h in [11] was found to be 100 nM·h. In data set [12], the remaining at 10 min, 0.5 µM came to 74%.
For the compound `CS(=O)(=O)C(C(=O)NCCS(N)(=O)=O)c1nc2ccc(-c3ccc(F)nc3)cc2s1` (centres undefined), the IC50 against Endothelial lipase [6] amounted to 0.005 µM; in data set [1], 4.4 µM; at Endothelial lipase [2] it was 0.2 µM. In data set [7], this compound had a Cmax of 0.03 µM. This compound had a concentration at 7 h in data set [8] of 0.001 µM. For the same compound, the AUC at 24 h in data set [11] is 50 nM·h. Moreover, the remaining at 10 min, 0.5 µM in data set [12] came to 96%. For the same compound, the values for the Papp in [3] and in data set [4] were 17 nm/s and 78 nm/s, respectively.
